Values joined by “and” are separate entries in the source; they are usually repeats but may differ in a detail not shown here. Identical values can stand only once.

Consider 8 compounds from PubChem BioAssay AID624012 (Broad Institute, 2012).

This assay deals with S. cerevisiae growth in glycerol medium, OD600, 48 h. In words: S. cerevisiae growth inhibition on glycerol, dose response, glycerol medium, plate reader, dry powder, set 4 (AID 624012). The essentials: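 System – S. cerevisiae yeast cells · Buffer or medium – CSM-glycerol medium · Schedule – 48 h exposure, 30 °C · Detection – optical density at 600 nm (absorbance) · Benchmarks – amphotericin B 10 µM positive control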

A word on the AC50: it is the concentration giving half of the maximal activity seen. For the compound `CCOC(=O)N1C(=O)C2(CCCCC2)N(c2ccccc2)C1=S`, the concentration at half-maximal activity (AC50) is 14.6 nM.

As to `CCOC(=O)N1C(=O)C2(CCCCC2)N(c2ccc(C#N)cc2)C1=S`, the concentration at half-maximal activity (AC50) is 3.65 nM.

On to `CCOC(=O)N1C(=O)C2(CCCCC2)N(c2ccc(C)cc2)C1=S`, for which the concentration at half-maximal activity (AC50) was 10.8 nM and 6.97 nM.

Regarding `C/C=C/[C@@H]1[C@H]2C[C@@H](C)CC[C@@H]2C(C)=C[C@H]1C(=O)c1c(O)c(-c2ccc(O)cc2)c[nH]c1=O`, the AC50 is 27.5 nM.

As to `CCOC(=O)N1C(=O)C2(CCCCC2)N(c2cccc(C)c2)C1=S`, the AC50 was 18.1 nM.

On to `CCOC(=O)N1C(=O)C2(CCCCC2)N(c2ccc(Cl)cc2)C1=S`, for which the concentration at half-maximal activity (AC50) is 5.77 nM.

Take `CC1/C=C/C=C\C=C\C=C\C=C\C=C\C=C\C(O[C@H]2OC(C)C(O)C(N)C2O)CC2OC(O)(CC(O)CC(O)C(O)CCC(O)CC(O)CC(=O)OC(C)C(C)C1O)CC(O)C2C(=O)O` (stereo partly drawn): the AC50 was 274 nM.

As to `CCOC(=O)N1C(=O)C2(CCCCC2)N(c2ccc(F)cc2)C1=S`, the half-maximal activity concentration (AC50) was 3.97 nM.
